Numbered stars: 1 amine (or outer) side, 2 acyl side, 3 side chain; on linkers, the order of the positions; unused ones are H or OH. Bridge positions count the residues as written; N and C are the ends. Square brackets hold non-standard residues; d marks the D form. Peptide text beside a SMILES is read from it. I, II: the chains in the order shown. * marks the point of attachment. ξ: configuration not given here. Naphthalene(2,7-(OC3H6CO)2) = O=C(CCCOc1ccc2ccc(OCCCC(=O)[*:2])cc2c1)[*:1]; X1 = COC(=O)CCCOc1ccc2ccc(OCCCC(=O)*)cc2c1; Thr(3ξ) = CC(O)[C@H](N)C(=O)O

The first assay addresses Human immunodeficiency virus type 1 protease (Human immunodeficiency virus 1) (UniProt Q72874). The experiment in a line: The compound was tested for HIV-1 protease inhibitory activity against plasmid pET9c-PR expressing HIV-1 protease at 6.7 uM. The procedure, abridged: (§1)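 Recombinant HIV-1 protease (expressed from pET9c-PR), 7.5 nM final, prediluted in buffer with 1 mg/mL BSA. Inhibitor was mixed with fluorogenic substrate (5.2 μM final) and the reaction started with enzyme. Fluorescence rise at 490 nm (excitation 340 nm) was followed for 5 min at 30 °C.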
As usually defined, the inhibition is the drop in the measured response relative to a control, in per cent. With `COC(=O)[C@@H](NC(=O)[C@H](CC(C)C)NC(=O)[C@@H](NC(=O)CCCOc1cccc(OCCCC(=O)N[C@H](C(=O)N[C@@H](CC(C)C)C(=O)N[C@H](C(=O)OC)C(C)C)C(C)O)n1)C(C)O)C(C)C` (stereo not given in full), the inhibition was determined as 30%.

For the next assay the target is unchanged. Description: The compound was tested for HIV-1 protease inhibitory activity against plasmid pET9c-PR expressing HIV-1 protease at 7 uM. The procedure, abridged: as §1
In the case of `COC(=O)CCCOc1ccc2ccc(OCCCC(=O)N[C@H](C(=O)N[C@@H](CC(C)C)C(=O)N[C@@H](CC(N)=O)C(=O)N[C@@H](Cc3ccccc3)C(=O)OC)C(C)O)cc2c1` (stereo not given in full) (X1-[Thr(3ξ)]LNF-OMe), the inhibition was 30%.

The next assay addresses T1, Human immunodeficiency virus type 1 protease (Human immunodeficiency virus 1, UniProt Q72874). Description: The compound was tested for HIV-1 protease inhibitory activity against plasmid pET9c-PR expressing HIV-1 protease.
As usually defined, the IC50 is the concentration at which inhibition is half-maximal. A high value points to a need for much substance. `COC(=O)[C@@H](NC(=O)[C@H](CC(C)C)NC(=O)[C@@H](NC(=O)CCCOc1cccc(OCCCC(=O)N[C@H](C(=O)N[C@@H](CC(C)C)C(=O)N[C@H](C(=O)OC)C(C)C)C(C)C)n1)C(C)C)C(C)C` came in with a concentration for half-maximal inhibition (IC50) of 3 µM.

Compound `COC(=O)[C@H](CC(C)C)NC(=O)[C@H](CC(C)C)NC(=O)CNC(=O)CCCOc1cccc(OCCCC(=O)NCC(=O)N[C@@H](CC(C)C)C(=O)N[C@@H](CC(C)C)C(=O)OC)n1` came in with an IC50 of 16 µM.

Turning to `COC(=O)[C@H](Cc1ccccc1)NC(=O)[C@H](CC(N)=O)NC(=O)[C@H](CC(C)C)NC(=O)[C@@H](NC(=O)CCCOc1cccc(OCCCC(=O)N[C@H](C(=O)N[C@@H](CC(C)C)C(=O)N[C@@H](CC(N)=O)C(=O)N[C@@H](Cc2ccccc2)C(=O)OC)C(C)O)n1)C(C)O` (stereo not given in full), the midpoint of inhibition, the IC50, lay at 10 µM. This IC50 is about 1.6-fold lower than that of the compound before.

`COC(=O)[C@H](Cc1ccccc1)NC(=O)[C@H](CC(N)=O)NC(=O)[C@H](CC(C)C)NC(=O)[C@@H](NC(=O)CCCOc1ccc2ccc(OCCCC(=O)N[C@H](C(=O)N[C@@H](CC(C)C)C(=O)N[C@@H](CC(N)=O)C(=O)N[C@@H](Cc3ccccc3)C(=O)OC)C(C)O)cc2c1)C(C)O` (stereo not given in full) (I: [Thr(3ξ)]LNF-OMe / II: [Thr(3ξ)]LNF-OMe; linker I:N-II:N via Naphthalene(2,7-(OC3H6CO)2)) displayed an IC50 of 4.4 µM.

For the compound `CC[C@@H](C)[C@H](NC(=O)[C@@H](NC(=O)CCCOc1cccc(OCCCC(=O)N[C@H](C(=O)N[C@H](C(=O)N[C@H](C(=O)OC)C(C)C)[C@H](C)CC)C(C)O)n1)C(C)O)C(=O)N[C@H](C(=O)OC)C(C)C` (stereo not given in full), half-maximal inhibition (IC50) was put at 4.2 µM.

The compound `CC(C)C[C@H](NC(=O)[C@@H](NC(=O)CCCOc1ccc2ccc(OCCCC(=O)N[C@H](C(=O)N[C@@H](CC(C)C)C(=O)N[C@H](C(=O)O)C(C)C)C(C)O)cc2c1)C(C)O)C(=O)N[C@H](C(=O)O)C(C)C` (stereo not given in full) returned an IC50 of 10 µM. Compared with the last compound, the IC50 is about 2.4-fold higher.

Compound `CC(C)C[C@H](NC(=O)[C@@H](NC(=O)CCCOc1cccc(OCCCC(=O)N[C@H](C(=O)N[C@@H](CC(C)C)C(=O)N[C@H](C(=O)O)C(C)C)C(C)O)n1)C(C)O)C(=O)N[C@H](C(=O)O)C(C)C` (stereo not given in full) returned a half-maximal inhibitory concentration (IC50) of 34 µM.

The compound `COC(=O)[C@@H](NC(=O)[C@H](CC(C)C)NC(=O)[C@@H](NC(=O)CCCOc1ccc2ccc(OCCCC(=O)N[C@H](C(=O)N[C@@H](CC(C)C)C(=O)N[C@H](C(=O)OC)C(C)C)C(C)C)cc2c1)C(C)C)C(C)C` returned a concentration for half-maximal inhibition (IC50) of 2 µM.

Turning to `COC(=O)CCCOc1ccc2ccc(OCCCC(=O)N[C@H](C(=O)N[C@@H](CC(C)C)C(=O)N[C@H](C(=O)N[C@H](C(=O)OC)C(C)C)C(C)C)C(C)O)cc2c1` (stereo not given in full) (X1-[Thr(3ξ)]LVV-OMe), inhibition was half-maximal at 10 µM (IC50). Against the preceding compound, the IC50 is about 5-fold higher.

The target in another assay is Human immunodeficiency virus type 1 protease (Human immunodeficiency virus 1) (UniProt Q72874). The experiment in a line: The compound was tested for HIV-1 protease inhibitory activity against plasmid pET9c-PR expressing HIV-1 protease at 4.5 uM. The essentials: as §1
As to `COC(=O)CCCOc1ccc2ccc(OCCCC(=O)N[C@H](C(=O)N[C@@H](CC(C)C)C(=O)N[C@H](C(=O)OC)C(C)C)C(C)O)cc2c1` (stereo not given in full), the inhibition amounted to 30%.

The target in another assay is T1, Human immunodeficiency virus type 1 protease. Description: Inhibition of plasmid pET9c-PR expressing HIV-1 protease (No inhibition).
For the compound `COC(=O)[C@@H](NC(=O)[C@@H](NC(=O)[C@H](CC(C)C)NC(=O)[C@@H](NC(=O)CCCOc1ccc2ccc(OCCCC(=O)N[C@H](C(=O)N[C@@H](CC(C)C)C(=O)N[C@H](C(=O)N[C@H](C(=O)OC)C(C)C)C(C)C)[C@@H](C)O)cc2c1)[C@@H](C)O)C(C)C)C(C)C` (I: TLVV-OMe / II: TLVV-OMe; linker I:N-II:N via Naphthalene(2,7-(OC3H6CO)2)), the half-inhibitory concentration (IC50) entry was “Not Active”.

`CC[C@@H](C)[C@H](NC(=O)[C@H](CCC(N)=O)NC(=O)CCCOc1cccc(OCCCC(=O)N[C@@H](CCC(N)=O)C(=O)N[C@H](C(=O)OC)[C@H](C)CC)c1)C(=O)OC`: the half-maximal inhibitory concentration (IC50) result is “Not Active”.

As for `CC(C)C[C@H](NC(=O)[C@@H](NC(=O)CCCOc1cccc(OCCCC(=O)N[C@H](C(=O)N[C@@H](CC(C)C)C(=O)N[C@H](C(=O)O)C(C)C)C(C)O)c1)C(C)O)C(=O)N[C@H](C(=O)O)C(C)C` (stereo not given in full), the IC50 result was “Not Active”.

As to `CC[C@H](C)[C@H](NC(=O)[C@H](CCC(N)=O)NC(=O)CCCOc1cccc(OCCCC(=O)N[C@@H](CCC(N)=O)C(=O)N[C@H](C(=O)N[C@H](C(=O)N[C@@H](CC(C)C)C(=O)OC)C(C)O)[C@@H](C)CC)n1)C(=O)N[C@H](C(=O)N[C@@H](CC(C)C)C(=O)OC)C(C)O` (stereo not given in full), the IC50 entry is on record as “Not Active”.

Consider `COC(=O)CCCOc1ccc2ccc(OCCCC(=O)N[C@H](C(=O)N[C@@H](CC(C)C)C(=O)N[C@@H](Cc3ccc(O)cc3)C(=O)OC)C(C)O)cc2c1` (stereo not given in full), for which the 50% inhibitory concentration (IC50) entry was “Not Active”.

As for `COC(=O)CCCOc1ccc2ccc(OCCCC(=O)N[C@H](C(=O)N[C@@H](CC(C)C)C(=O)N[C@H](C(=O)OC)C(C)C)C(C)C)cc2c1`, the 50% inhibitory concentration (IC50) entry is on record as “Not Active”.

With `COC(=O)[C@@H](NC(=O)[C@H](CC(C)C)NC(=O)[C@@H](NC(=O)CCCOc1cccc(OCCCC(=O)N[C@H](C(=O)N[C@@H](CC(C)C)C(=O)N[C@H](C(=O)OC)C(C)C)C(C)C)c1)C(C)C)C(C)C`, the IC50 entry is recorded as “Not Active”.

As to `CC[C@H](C)[C@H](NC(=O)[C@H](CCC(N)=O)NC(=O)CCCOc1ccc2ccc(OCCCC(=O)OC)cc2c1)C(=O)N[C@H](C(=O)N[C@@H](CC(C)C)C(=O)OC)C(C)O` (stereo partly drawn) (X1-QI[Thr(3ξ)]L-OMe), the IC50 result is “Not Active”.

For `CC(C)C[C@H](NC(=O)[C@@H](NC(=O)CCCOc1ccc2ccc(OCCCC(=O)N[C@H](C(=O)N[C@@H](CC(C)C)C(=O)N[C@H](C(=O)OCc3ccccc3)C(C)C)C(C)O)cc2c1)C(C)O)C(=O)N[C@H](C(=O)OCc1ccccc1)C(C)C` (stereo not given in full), the IC50 entry is given as “Not Active”.

Take `CC[C@H](C)[C@H](NC(=O)[C@H](CCC(N)=O)NC(=O)CCCOc1ccc2ccc(OCCCC(=O)N[C@@H](CCC(N)=O)C(=O)N[C@H](C(=O)N[C@H](C(=O)N[C@@H](CC(C)C)C(=O)OC)C(C)O)[C@@H](C)CC)cc2c1)C(=O)N[C@H](C(=O)N[C@@H](CC(C)C)C(=O)OC)C(C)O` (stereo partly drawn) (I: QI[Thr(3ξ)]L-OMe / II: QI[Thr(3ξ)]L-OMe; linker I:N-II:N via Naphthalene(2,7-(OC3H6CO)2)): the IC50 entry was “Not Active”.

For the compound `COC(=O)[C@@H](NC(=O)[C@@H](NC(=O)CCCOc1cccc(OCCCC(=O)N[C@H](C(=O)N[C@H](C(=O)OC)C(C)C)C(C)O)n1)C(C)O)C(C)C` (stereo not given in full), the IC50 result is on record as “Not Active”.

For `CC[C@@H](C)[C@H](NC(=O)[C@H](CCC(N)=O)NC(=O)CCCOc1ccc2ccc(OCCCC(=O)N[C@@H](CCC(N)=O)C(=O)N[C@H](C(=O)OC)[C@H](C)CC)cc2c1)C(=O)OC`, the concentration for half-maximal inhibition (IC50) entry is “Not Active”.

With `COC(=O)[C@H](Cc1ccc(O)cc1)NC(=O)[C@H](CC(C)C)NC(=O)[C@@H](NC(=O)CCCOc1ccc2ccc(OCCCC(=O)N[C@H](C(=O)N[C@@H](CC(C)C)C(=O)N[C@@H](Cc3ccc(O)cc3)C(=O)OC)C(C)O)cc2c1)C(C)O` (stereo not given in full), the IC50 result is “Not Active”.

Consider `COC(=O)[C@@H](NC(=O)[C@H](CC(C)C)NC(=O)[C@@H](NC(=O)CCCOc1ccc2ccc(OCCCC(=O)N[C@H](C(=O)N[C@@H](CC(C)C)C(=O)N[C@H](C(=O)OC)C(C)C)C(C)O)cc2c1)C(C)O)C(C)C` (stereo not given in full), for which the concentration for half-maximal inhibition (IC50) result is reported as “Not Active”.

In another assay the target is Human immunodeficiency virus type 1 protease (Human immunodeficiency virus 1) (UniProt Q72874). Description: The compound was tested for HIV-1 protease inhibitory activity against plasmid pET9c-PR expressing HIV-1 protease. activity is expressed as Kid value. The essentials: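 Dissociative (antidimer) inhibition was analysed by the Zhang kinetic method. Fluorogenic substrate was held at 5.2 μM ([S]0 ≪ Km, Km = 103 μM), with at least five HIV-1 protease (pET9c-PR) levels (2.37–11.8 nM) at several inhibitor concentrations. Runs were at pH 4.7 acetate buffer, 30 °C, fluorescence 340/490 nm. Kid was taken from regression fits of [E]0/√vi versus √vi.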
Take `COC(=O)[C@H](CC(C)C)NC(=O)[C@H](CC(C)C)NC(=O)CNC(=O)CCCOc1cccc(OCCCC(=O)NCC(=O)N[C@@H](CC(C)C)C(=O)N[C@@H](CC(C)C)C(=O)OC)n1`: the Kid stood at 4.5 µM.

On to `COC(=O)[C@H](Cc1ccccc1)NC(=O)[C@H](CC(N)=O)NC(=O)[C@H](CC(C)C)NC(=O)[C@@H](NC(=O)CCCOc1ccc2ccc(OCCCC(=O)N[C@H](C(=O)N[C@@H](CC(C)C)C(=O)N[C@@H](CC(N)=O)C(=O)N[C@@H](Cc3ccccc3)C(=O)OC)C(C)O)cc2c1)C(C)O` (stereo not given in full) (I: [Thr(3ξ)]LNF-OMe / II: [Thr(3ξ)]LNF-OMe; linker I:N-II:N via Naphthalene(2,7-(OC3H6CO)2)), for which the Kid turned out to be 1 µM.

With `CC[C@@H](C)[C@H](NC(=O)[C@@H](NC(=O)CCCOc1cccc(OCCCC(=O)N[C@H](C(=O)N[C@H](C(=O)N[C@H](C(=O)OC)C(C)C)[C@H](C)CC)C(C)O)n1)C(C)O)C(=O)N[C@H](C(=O)OC)C(C)C` (stereo not given in full), the Kid came to 1.4 µM.

Turning to `COC(=O)[C@@H](NC(=O)[C@H](CC(C)C)NC(=O)[C@@H](NC(=O)CCCOc1ccc2ccc(OCCCC(=O)N[C@H](C(=O)N[C@@H](CC(C)C)C(=O)N[C@H](C(=O)OC)C(C)C)C(C)C)cc2c1)C(C)C)C(C)C`, the Kid came out at 0.56 µM.
